The source of these data is ChEMBL document CHEMBL4354819, “Discovery of Novel Small Molecule Dual Inhibitors Targeting Toll-Like Receptors 7 and 8” (J Med Chem, 2019).

The source made the active and inactive calls. The rule behind the calls is not given here.

Series [1] addresses Toll-like receptor 7 (Mus musculus) (UniProt P58681). The series is described as follows: Inhibition of endogenous mouse TLR7 in mouse RAW264.7 cells assessed as resiquimod-induced NO production at 1.25 uM incubated for 18 to 24 hrs.
The test system of a further series is THP-1. The series is described as follows: Inhibition of IFN mediated immune response in human THP1 cells assessed as inhibition of 3p-hpRNA-induced RIG1 signalling pathway at 20 uM incubated for 16 hrs by luciferase assay. The format is functional, cell-based. In short, it runs like this:
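THP1-Dual monocytes carrying Lucia luciferase and SEAP reporters were stimulated with 3p-hpRNA (RIG-I agonist) or Y-form dsDNA G3-YSD (cGAS agonist), with or without compound. Secreted Lucia luciferase luminescence was measured as the type I IFN read-out. Mean ± s.d., n = 3 independent experiments.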

The target in series [2] is Toll-like receptor 7 (Mus musculus) (UniProt P58681). The series is described as follows: Inhibition of endogenous mouse TLR7 in mouse RAW264.7 cells assessed as resiquimod-induced NO production at < 5 uM incubated for 18 to 24 hrs.
Series [3] deals with T1, Toll-like receptor 8 (Homo sapiens) (UniProt Q9NR97).
T1 sequence (whole entry): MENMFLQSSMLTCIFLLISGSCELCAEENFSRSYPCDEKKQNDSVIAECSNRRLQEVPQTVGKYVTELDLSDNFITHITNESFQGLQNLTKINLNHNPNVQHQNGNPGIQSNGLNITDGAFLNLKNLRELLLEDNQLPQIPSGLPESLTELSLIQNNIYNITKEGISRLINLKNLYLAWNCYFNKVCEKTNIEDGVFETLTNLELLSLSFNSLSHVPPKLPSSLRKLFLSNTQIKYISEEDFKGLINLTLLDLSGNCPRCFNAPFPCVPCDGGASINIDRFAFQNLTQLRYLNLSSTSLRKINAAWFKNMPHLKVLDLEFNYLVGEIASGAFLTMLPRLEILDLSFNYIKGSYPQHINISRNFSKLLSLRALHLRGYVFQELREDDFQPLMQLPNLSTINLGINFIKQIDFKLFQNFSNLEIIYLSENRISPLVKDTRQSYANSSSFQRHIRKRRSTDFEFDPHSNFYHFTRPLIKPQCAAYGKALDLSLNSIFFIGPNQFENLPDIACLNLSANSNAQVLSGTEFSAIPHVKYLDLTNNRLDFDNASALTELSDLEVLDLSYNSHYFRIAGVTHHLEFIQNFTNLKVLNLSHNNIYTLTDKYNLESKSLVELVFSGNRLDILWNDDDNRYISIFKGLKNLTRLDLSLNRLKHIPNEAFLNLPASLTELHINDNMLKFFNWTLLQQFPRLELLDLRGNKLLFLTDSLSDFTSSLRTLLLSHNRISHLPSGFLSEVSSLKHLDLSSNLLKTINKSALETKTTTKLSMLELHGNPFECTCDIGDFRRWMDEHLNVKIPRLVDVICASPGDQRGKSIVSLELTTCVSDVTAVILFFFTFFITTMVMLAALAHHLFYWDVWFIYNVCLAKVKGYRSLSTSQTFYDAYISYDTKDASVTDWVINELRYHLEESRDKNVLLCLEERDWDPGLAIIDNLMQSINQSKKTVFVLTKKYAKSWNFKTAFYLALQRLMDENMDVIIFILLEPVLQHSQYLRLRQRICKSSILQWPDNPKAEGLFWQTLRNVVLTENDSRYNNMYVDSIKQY
Nature of the series: Inhibition of human TLR8 expressed in HEK293 cells assessed as reduction in R848-induced NFkappaB production incubated for 16 hrs by quanti-blue SEAP assay. The format is cell-based. In short, it runs like this:
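HEK 293-Blue cells stably expressing hTLR7 or hTLR8 with an inducible SEAP reporter were incubated 16 h with compound under 1 µg/mL R848 stimulation. SEAP was read at 620 nm. Data were normalized to the R848 control, and IC50 was taken from concentration-response curves. […] Mean ± s.d., n = 3 independent experiments.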

In a further series the test system is HEK293. Nature of the series: Cytotoxicity against human HEK293 cells transfected with human TLR8 assessed as reduction in cell viability up to 5 uM incubated for 16 hrs by WST-1 assay. The format is cell-based. Conditions: hek293, 16 h. (Formazan colour is commonly taken as a measure of viable cells.)
Series [4] deals with T2, Toll-like receptor 9 (Homo sapiens) (UniProt Q9NR96).
T2 sequence (whole entry): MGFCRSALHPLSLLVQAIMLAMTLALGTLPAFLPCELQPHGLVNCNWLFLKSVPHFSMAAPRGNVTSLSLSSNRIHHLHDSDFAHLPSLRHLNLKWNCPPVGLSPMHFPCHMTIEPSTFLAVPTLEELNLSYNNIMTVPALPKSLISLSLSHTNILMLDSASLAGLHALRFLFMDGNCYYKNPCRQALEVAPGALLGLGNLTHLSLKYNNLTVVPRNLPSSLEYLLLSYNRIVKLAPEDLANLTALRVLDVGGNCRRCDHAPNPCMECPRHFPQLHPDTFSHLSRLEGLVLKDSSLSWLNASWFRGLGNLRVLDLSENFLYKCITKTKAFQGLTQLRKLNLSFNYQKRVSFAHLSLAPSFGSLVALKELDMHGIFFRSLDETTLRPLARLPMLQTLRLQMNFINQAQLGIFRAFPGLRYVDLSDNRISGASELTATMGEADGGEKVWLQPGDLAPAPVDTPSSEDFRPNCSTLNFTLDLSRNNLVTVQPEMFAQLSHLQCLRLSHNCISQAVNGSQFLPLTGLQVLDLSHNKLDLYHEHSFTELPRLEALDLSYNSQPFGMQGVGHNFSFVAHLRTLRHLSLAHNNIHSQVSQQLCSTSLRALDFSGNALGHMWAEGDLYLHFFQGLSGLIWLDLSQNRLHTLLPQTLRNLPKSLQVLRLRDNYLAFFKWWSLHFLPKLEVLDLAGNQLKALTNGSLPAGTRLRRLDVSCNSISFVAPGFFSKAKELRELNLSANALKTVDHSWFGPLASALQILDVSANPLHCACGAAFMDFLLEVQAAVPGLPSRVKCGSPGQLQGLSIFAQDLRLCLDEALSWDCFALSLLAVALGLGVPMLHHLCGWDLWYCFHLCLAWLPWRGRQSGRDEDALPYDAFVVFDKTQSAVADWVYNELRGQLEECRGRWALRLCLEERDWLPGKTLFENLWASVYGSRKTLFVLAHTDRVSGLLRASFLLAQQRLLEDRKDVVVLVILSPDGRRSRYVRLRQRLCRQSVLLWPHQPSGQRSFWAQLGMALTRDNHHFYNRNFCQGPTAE
The series is described as follows: Inhibition of human TLR9 expressed in HEK293 cells assessed as reduction in ODN-2006-induced NFkappaB production at 3 to 5 uM incubated for 16 hrs by quanti-blue SEAP assay. Type of series: cell-based. In short, it runs like this:
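Selectivity panel in stably transfected HEK 293-Blue cells, each overexpressing one human TLR with an inducible SEAP reporter. Agonists: Pam3CSK4 (TLR1/2), Pam2CSK4 (TLR2/6), poly(I:C) (TLR3), LPS (TLR4), R848 (TLR7/8), ODN 2006 (TLR9). Cells were exposed to compound for 16 h. Activity = (raw − untreated)/(ligand + solvent − untreated), with ligand + solvent set as 100%.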

Toll-like receptor 7 (Mus musculus), sequence (P58681 whole entry, looked up): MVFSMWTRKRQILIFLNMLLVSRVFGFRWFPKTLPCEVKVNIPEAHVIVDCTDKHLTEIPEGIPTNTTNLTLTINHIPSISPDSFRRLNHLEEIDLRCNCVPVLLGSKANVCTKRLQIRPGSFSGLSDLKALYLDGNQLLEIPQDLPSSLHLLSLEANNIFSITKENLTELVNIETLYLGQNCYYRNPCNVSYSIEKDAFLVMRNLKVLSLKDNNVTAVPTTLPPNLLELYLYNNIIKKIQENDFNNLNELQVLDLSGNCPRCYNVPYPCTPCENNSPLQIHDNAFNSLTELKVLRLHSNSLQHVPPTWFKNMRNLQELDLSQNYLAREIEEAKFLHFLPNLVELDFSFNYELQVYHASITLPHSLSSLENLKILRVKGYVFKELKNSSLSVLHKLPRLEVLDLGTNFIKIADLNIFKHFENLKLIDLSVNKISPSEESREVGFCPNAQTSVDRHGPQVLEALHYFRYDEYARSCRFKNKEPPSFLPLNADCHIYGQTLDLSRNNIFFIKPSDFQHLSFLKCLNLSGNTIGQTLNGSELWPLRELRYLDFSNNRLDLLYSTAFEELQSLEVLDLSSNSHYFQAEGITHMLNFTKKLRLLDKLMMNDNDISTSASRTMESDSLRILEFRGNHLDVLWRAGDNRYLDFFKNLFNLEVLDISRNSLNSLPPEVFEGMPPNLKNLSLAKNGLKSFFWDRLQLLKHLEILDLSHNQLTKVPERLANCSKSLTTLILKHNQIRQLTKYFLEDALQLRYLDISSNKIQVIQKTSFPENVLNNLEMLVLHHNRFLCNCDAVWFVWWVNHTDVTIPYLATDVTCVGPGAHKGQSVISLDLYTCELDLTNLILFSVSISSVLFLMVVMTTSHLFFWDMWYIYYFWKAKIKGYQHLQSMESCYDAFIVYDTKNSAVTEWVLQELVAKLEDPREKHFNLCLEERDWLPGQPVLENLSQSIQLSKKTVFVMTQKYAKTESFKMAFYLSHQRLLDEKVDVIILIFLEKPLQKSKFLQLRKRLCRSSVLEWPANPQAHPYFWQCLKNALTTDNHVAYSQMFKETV

`O=C(Nc1ccc(Oc2cc(C(F)(F)F)cc(C(F)(F)F)c2)cc1)c1c(F)cccc1I`: the inhibition entry in series [1] is “inactive”.
For `O=[N+]([O-])c1c(I)cccc1Oc1ccc(-c2nnco2)cc1`, the inhibition result in the series with THP-1 is “Active”. For the same compound, the inhibition entry in series [2] is “inactive”.
Consider `O=C(Nc1ccc(Oc2cc(C(F)(F)F)cc(C(F)(F)F)c2)cc1)c1c(F)cccc1Cl`, for which the inhibition result in series [3] was “Dose-dependent effect”. Also, in the series with HEK293, the Activity entry is “Non-Toxic”. Also, the inhibition entry in series [4] was “Active”.
